High-throughput results deposited in PubChem by several laboratories.
FGF22 binding – binders of human FGF22 protein, primary screen, FGF22 synaptogenesis inhibitor project, biophysical, thermal shift, single point | Fibroblast growth factor 22 (Homo sapiens), Q9HCT0 | recombinant FGF22 thermal shift, SYPRO orange fluorescence; percent of sucrose octasulfate shift, DMSO zero | activity (Tm shift, normalised), % at 9.99 µM | 1.5% of 340,000 active;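 active = mean Tm shift, scaled 0 neutral to 100 positive control, at about 1.3% or above, every replicate too, limit read from the data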
ABCB6 inh 2 – ABCB6 transporter inhibitors, primary screen, K562-ABCB6 cells, flow cytometry, MLPCN library. ATP-binding cassette sub-family B member 6 (Homo sapiens), Q9NP58. K562-ABCB6 porphyrin accumulation, 1 h; active compounds read low. fluorescence ratio to DMSO, % at 10 µM. 0.19% of 360,000 active;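 active = fluorescence ratio to DMSO below 75%, the collection mean minus 3 SD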;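 note: signal is porphyrin accumulated inside mitochondria; lower ratio means ABCB6 inhibition with less porphyrin fluorescence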
MT1-MMP act inh – blockers of MT1-MMP proenzyme processing, primary screen, HT1080 RFP-PRO-GFP cells, GFP/RFP fluorescence; Matrix metalloproteinase-14 (Homo sapiens), P50281; GFP/RFP ratio fluorescence, overnight; percent of plate control window, DMSO zero; GFP/RFP ratio change, % at 20 µM; 0.061% of 360,000 active;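 active = GFP/RFP ratio change of at least 30% with cell ATP level not reduced by more than half and red fluorescence within 50% of control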
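Material: RFP-PRO-GFP reporter HT1080 cells. Dosing: single-point 20 µM compound, 1% DMSO. Controls: DMSO and RFP-L50D-GFP cell wells. Timing: cells overnight before dosing, compound overnight, 37 °C, 5% CO2. Measure: GFP/RFP fluorescence ratio.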
VLA-4 inh – inhibition in human VLA-4 binding assay, primary screen, VLA-4 allosteric modulator project, MLPCN library, flow cytometry, VLA-4 expressing cells; inhibition, % (about 7 µM as worked out from the volumes in the protocol); 0.2% of 330,000 active; AID 2557, 2010; ligand binding flow cytometry; in the data active = inhibition above about 50%
Exocytosis inh – LAMP-1 surface exposure blockers, TALL-104 cells – cell-based, flow cytometry, MLPCN library, primary screen. TALL-104 LAMP-1 surface exposure; cells stimulated with thapsigargin and PMA. inhibition, % at 10 µM. 0.66% of 360,000 active. AID 651702, 2012;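 active = inhibition above about 55%, limit read from the data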
DAGLB inhibitor – DAGLB lipase inhibitors, primary screen, biochemical, fluorescence, HTS | HEK293T DAGLB membrane lysate, EnzChek fluorogenic substrate | inhibition, % at 5.17 µM | 0.059% of 340,000 active; in the data active = inhibition above about 34%
Target sequence (Q8NCG7 whole entry, looked up): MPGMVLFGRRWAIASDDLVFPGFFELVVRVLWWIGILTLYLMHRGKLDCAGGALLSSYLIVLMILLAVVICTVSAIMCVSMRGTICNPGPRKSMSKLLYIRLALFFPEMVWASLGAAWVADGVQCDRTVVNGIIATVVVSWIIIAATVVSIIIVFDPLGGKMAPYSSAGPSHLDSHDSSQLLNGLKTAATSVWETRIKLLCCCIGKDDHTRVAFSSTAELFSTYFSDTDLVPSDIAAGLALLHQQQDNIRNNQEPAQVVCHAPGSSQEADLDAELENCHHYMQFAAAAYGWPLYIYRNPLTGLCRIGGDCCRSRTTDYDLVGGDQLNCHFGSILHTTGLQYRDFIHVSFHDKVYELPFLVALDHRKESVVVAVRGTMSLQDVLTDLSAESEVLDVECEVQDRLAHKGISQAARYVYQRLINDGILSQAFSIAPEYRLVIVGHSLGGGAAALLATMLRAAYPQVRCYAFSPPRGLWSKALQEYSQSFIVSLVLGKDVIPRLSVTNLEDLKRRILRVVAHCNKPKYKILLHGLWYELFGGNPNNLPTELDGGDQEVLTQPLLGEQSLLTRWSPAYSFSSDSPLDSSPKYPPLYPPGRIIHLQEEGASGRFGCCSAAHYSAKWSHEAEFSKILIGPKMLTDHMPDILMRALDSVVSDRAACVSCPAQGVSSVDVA
VLA-4 allo CP – retest of VLA-4 allosteric modulators, confirmation, cell-based, cherry-picked plates, U937, HUTS-21 LIBS antibody; shares compounds with VLA-4 inh; U937 cells, HUTS-21 LIBS mAb binding, flow cytometry; LDV ligand present at threefold Kd; inhibition, % at 6.7 µM; 2% of 1,300 active; AID 2813, 2010; in the data active = inhibition above about 40%
Large screens that a line does not name were inactive (follow-up assays come after a bar, where shown). A selection: hits, their analogues and other compounds. The true share with any hit is near 2%.

CCOc1ccccc1NC(=O)NCc1ccccc1	VLA-4 inh 50 | VLA-4 allo CP inactive
CCOc1ccc(NC(=O)CN(c2cc(C)cc(C)c2)S(=O)(=O)c2c(C)noc2C)cc1	VLA-4 inh 53.4 | VLA-4 allo CP inactive
COCCOC(=O)c1c(C)oc2ccc(OCc3ccccc3)cc12	none
O=C1OC(c2ccc(Cl)cc2)=C/C1=C/c1cccnc1	none
O=c1c(Cc2ccccc2)c(O)ccn1CCc1cnc[nH]1	none
N=c1c(C(=O)NCc2ccc(F)cc2)cc2c(=O)n3ccccc3nc2n1CC1CCCO1 (stereo not given)	VLA-4 inh 89.4 (no result: FGF22 binding) | VLA-4 allo CP inactive
COc1ccc(C(C(=O)NC(C)(C)C)N(CCc2ccccc2)C(=O)CCC(=O)Nc2cc(C)on2)cc1 (stereo not given)	none (no result: MT1-MMP act inh)
O=C(NCC1CCCO1)c1nn2c(C(F)(F)F)cc(-c3cccs3)nc2c1Cl (stereo not given)	none
CSC(=NNC(=O)c1ccccc1O)SC	VLA-4 inh 88.2 (no result: FGF22 binding) | VLA-4 allo CP inactive
Cc1ccc(/C(O)=C2/C(=O)C(=O)N(CC(=O)O)C2c2ccc([N+](=O)[O-])cc2)cc1 (stereo not given)	VLA-4 inh 64.1 | VLA-4 allo CP inactive
O=C(C[C@H]1CC[C@H](NC(=O)Nc2ccc(C(F)(F)F)cc2)[C@@H](CO)O1)NCc1cccc(F)c1	none (no result: ABCB6 inh 2, MT1-MMP act inh, VLA-4 inh, Exocytosis inh, DAGLB inhibitor)
CCOc1ccc(CN2CCN(CC(O)Cn3c4ccccc4c4ccccc43)CC2)cc1 (stereo not given)	VLA-4 inh 51 (no result: FGF22 binding) | VLA-4 allo CP inactive
CCCCC[C@@H]1C=C(C(=O)O)[C@H](c2ccc(F)cc2)N1S(=O)(=O)c1ccc(C)cc1	none | VLA-4 allo CP inactive
CCc1cc(CNC(=O)CCc2nnc(CCCc3ccccc3)o2)on1	none
N#C[C@H]1[C@H](c2ccccc2-c2ccccc2F)[C@@H](CO)N1C(=O)Cc1ccccc1	none (no result: ABCB6 inh 2, MT1-MMP act inh, VLA-4 inh, Exocytosis inh, DAGLB inhibitor)
C[C@@H]1CCCCO[C@@H](CN(C)CC2CC2)[C@@H](C)CN([C@H](C)CO)C(=O)c2cc(NC(=O)c3ccncc3)ccc2O1	none (no result: ABCB6 inh 2, MT1-MMP act inh, VLA-4 inh, Exocytosis inh, DAGLB inhibitor)
C[C@@H]1CN([C@H](C)CO)C(=O)c2cccc(N(C)C)c2O[C@@H]1CN(C)C(=O)NC1CCCCC1	none (no result: ABCB6 inh 2, MT1-MMP act inh, VLA-4 inh, Exocytosis inh, DAGLB inhibitor)
S=C(Nc1ccc(Cl)c(Cl)c1)N1CCN(c2ccccn2)CC1	none
O=C(Nc1nc(-c2nc3ccccc3s2)cs1)c1ccco1	VLA-4 inh 78 | VLA-4 allo CP inactive
O=C(N/N=C/c1cccc([N+](=O)[O-])c1)c1cc(-c2ccc3c(c2)OCO3)n[nH]1	none
C/C=C/c1ccc([C@@H]2[C@@H](CO)N3C(=O)CN(C(=O)Nc4ccccc4F)C[C@@H]23)cc1	none (no result: ABCB6 inh 2, MT1-MMP act inh, VLA-4 inh, Exocytosis inh, DAGLB inhibitor)
S=C(NC1CCCC1)NN1CCOCC1	none
Cc1ccc(S(=O)(=O)N2[C@@H](c3ccc(C(C)C)cc3)C(C(=O)O)=C[C@H]2C(C)(C)C)cc1	none | VLA-4 allo CP inactive
CCc1ccc([C@H]2C(C(=O)O)=C[C@@H](CC)N2S(=O)(=O)c2ccc(C)cc2)cc1	none | VLA-4 allo CP inactive
COc1ccccc1-n1nnnc1SCC(=O)Nc1ccc(C)c(N)c1	VLA-4 inh 53.7 | VLA-4 allo CP inactive
